Source: PubChem (The Scripps Research Institute Molecular Screening Center)
Shown are actives, neighbours in structure and some others; about 3.5% of the full set was active somewhere.
HTRA1 inhibitor – inhibitors of human serine peptidase HTRA1; Q92743; recombinant HTRA1, FP-rhodamine activity-based probe, fluorescence polarization; inhibition, % at 5.96 µM; actives 0.5% (n = 340,000); in the data active = inhibition above about 36%
PRMT1 inh – inhibitors of human PRMT1 | inhibition, % at 2.79 µM | actives 1.3% (n = 370,000) | recombinant PRMT1, activity-based probe fluorescence polarization;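 active = inhibition above about 21% made by adding two undisclosed values, limit read from the data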
Target sequence (Q99873 whole entry, looked up): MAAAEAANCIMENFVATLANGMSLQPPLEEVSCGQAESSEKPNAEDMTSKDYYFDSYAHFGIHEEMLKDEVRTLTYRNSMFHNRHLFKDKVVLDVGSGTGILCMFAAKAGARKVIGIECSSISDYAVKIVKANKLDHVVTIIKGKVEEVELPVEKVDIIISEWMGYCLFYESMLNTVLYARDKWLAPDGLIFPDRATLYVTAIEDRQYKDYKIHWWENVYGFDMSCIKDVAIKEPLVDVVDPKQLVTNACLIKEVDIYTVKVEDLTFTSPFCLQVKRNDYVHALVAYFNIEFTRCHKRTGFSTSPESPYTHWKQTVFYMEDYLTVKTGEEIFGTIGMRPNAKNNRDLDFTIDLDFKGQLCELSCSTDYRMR
SIAE primary – blocks human sialic acid acetylesterase | Q9HAT2 | SIAE FP-Rh probe binding, fluorescence polarization | inhibition, % at 9.66 µM | actives 0.69% (n = 370,000) | AID 1053197;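 active = inhibition above a cutoff: mean of compounds within the control limits plus 3 SD of those, cut at about 17% in these data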
ABHD4 inh – inhibitors of mouse ABHD4; Q8VD66; purified mABHD4, FP-Rh probe fluorescence polarization; inhibition, % at 8.92 µM; actives 0.54% (n = 370,000); AID 720543;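 active = inhibition exceeding the mean over every tested compound plus 3 SD, cut at about 30% in these data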
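Assay system: mABHD4 protein; medium: HEPES pH 7.0, NaCl, Pluronic buffer; dosing: 8.92 µM, single dose; schedule: 45 min + 60 min at 25 °C; signal: FP readout, ex 525 nm / em 598 nm; read-out: normalized percent inhibition of probe labeling; repeats: single replicate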
TCR CD3 inh – human TCR-CD3 binding inhibition. TAMRA-labeled TCR probe fluorescence, biochemical. inhibition, % at 9.4 µM. actives 0.37% (n = 360,000); in the data active = inhibition above about 19%;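 note: recombinant mutant TCR 2C K166C tagged with TAMRA read by polarization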
rCAG binder – r(CAG) repeat RNA binding. actives 1.3% (n = 370,000). AID 651821. inhibition, % at 3 µM. TO-PRO-1 dye displacement fluorescence;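 active = inhibition above the plate cutoff, the mean of all test compounds on that plate plus 3 SD, cut at about 35% in these data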;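 note: higher means more dye released from RNA so lower well fluorescence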
SIAE inh conf – human SIAE inhibition, confirmation | inhibition, % at 9.66 µM | actives 13% (n = 2,300) | shares compounds with SIAE primary | SIAE FP-Rh activity-based probe, fluorescence polarization;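 active = mean inhibition of the replicates above the hit cutoff set in the primary screen, cut at about 17% in these data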;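 note: inhibitors lower polarization as more probe stays unbound to SIAE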
A number is an active result; n = inactive; x = not tested or not shown.

SMILES | HTRA1 inhibitor | PRMT1 inh | SIAE primary | ABHD4 inh | TCR CD3 inh | rCAG binder | SIAE inh conf
Cc1c(CCNC=O)cc(C)c2c3c(oc12)CCCC3 | n | n | 89 | n | n | n | n
C1=C(CCNc2ncnc3c2[nH]c2ccccc23)CCCC1 | n | n | 23.2 | n | n | n | 22.4
COc1cc([C@@H]2CC=C(C(=O)O)[C@H](c3ccccc3)N2S(=O)(=O)c2ccc(C)cc2)cc(OC)c1OC | n | n | n | n | n | n | x
Cc1ccc(NC(=S)NNC(=S)Nc2ccc(C)cc2C)cc1 | n | n | 18 | n | n | n | n
Cc1cccc(N(CC(=O)N2CCCC2)S(=O)(=O)c2ccccc2)c1C | n | n | 22.3 | n | n | n | n
CC(C)C[C@@H]1COc2cc(F)ccc2S(=O)(=O)N1C | x | n | n | n | x | n | x
COc1ccccc1OCCCCN1CCN(c2ccccc2OC)CC1 | n | n | n | n | n | n | x
Cc1ccc(-c2ccc(C(=O)Nc3ccccc3)o2)c2ccccc12 | n | n | n | n | n | n | x
O=C(CSc1nnc(-c2ccccc2)n1-c1ccccc1)Nc1cccc2ccccc12 | x | n | n | n | x | n | x
CCCCCc1ccc(NC(=O)O[C@@H]2CC[C@@]34CCCN3C(=O)CCC[C@H]4C2)cc1 | x | n | n | n | x | x | x
COc1cccc(NC(=S)N/N=C2\CC(C)(C)Oc3ccc(O)cc32)c1 | n | n | 35.7 | n | n | n | 20.7
CCN(C1=NS(=O)(=O)c2ccccc21)N(CC)S(=O)(=O)c1ccc(C)cc1 | n | n | n | n | n | n | x
COC(=O)C1CN(Cc2cn(Cc3ccc(OC)cc3)nn2)CCS(=O)(=O)N1Cc1ccc(F)cc1 (stereo not drawn) | x | n | n | n | x | n | x
O=C(N/N=C\c1ccccn1)c1cccc(C(=O)N/N=C\c2ccccn2)n1 | n | n | 21 | n | n | n | 21
COC(=O)[C@]12C[C@H](CC(=O)N3CCN(C(=O)c4ccco4)CC3)C(=O)N(Cc3ccccc3)C1=C[C@H](COCc1ccccc1)O[C@@H]2C | x | n | n | n | x | n | x
COc1ccc(S[C@]2(C(=O)N3CCN(C(C)=O)CC3)CC(=O)N(C(=O)CCc3ccccc3)[C@@H]2c2ccc(OC)cc2)cc1 | x | n | n | n | x | n | x
Cc1ccc(-c2csc(N/N=C/c3ccco3)n2)c(C)c1 | n | n | 18.5 | n | n | n | n
COc1ccc2c(c1C(=O)/C=C/c1ccccc1)OC(C)(C)C=C2 | x | n | n | n | x | x | x
CCOc1ccc(NC(=O)NCc2ccccn2)cc1 | n | n | 20 | n | n | n | n
CC(=O)/C(=N/Nc1ccc(C)cc1)Sc1nnc(CCc2ccccc2)n1-c1ccccc1 | n | n | n | n | n | n | x
Cn1c(SCC(=O)NC(=O)c2cccc([N+](=O)[O-])c2)nnc1-c1ccc(F)cc1 | n | n | 23 | n | n | n | n
Cc1ccc2[nH]c3c(N4CCc5ccccc5C4)ncnc3c2c1 | n | n | 23 | n | n | n | n
O=C(O)c1cccc(-c2ccc(/C=N/n3cnnc3)o2)c1 | n | n | n | n | n | n | x
CC1(C)C/C(=N\NC(=S)Nc2ccccc2F)c2cc(O)ccc2O1 | n | n | 36.7 | n | n | n | 37.9
CCOC(=O)C1=C(c2ccccc2)NC(=O)NC1c1ccc(O)c(OCC)c1 (stereo not drawn) | n | n | 18.7 | n | n | n | n
SMILES | HTRA1 inhibitor | PRMT1 inh | SIAE primary | ABHD4 inh | TCR CD3 inh | rCAG binder | SIAE inh conf
Cc1ccc(OCc2nn3c(C4CCCCC4)nnc3s2)cc1 | x | n | n | n | x | n | x
COc1ccc(NC(=O)CSc2nnc3ccc(-c4cccnc4)nn23)cc1OC | n | n | 20.8 | n | n | n | n
O=C1CC(c2ccco2)CC(O)=C1C=Nc1ccccc1-c1ccccc1 (stereo not drawn) | n | n | 27.3 | n | n | n | n
CN(C)CCOC(=O)/C(=C/c1cn(C)c2ccccc12)NC(=O)c1ccccc1 | n | n | 18 | n | n | n | n
Fc1cc(F)c2nc(Nc3nc4cc5c(cc4s3)OCO5)sc2c1 | n | n | 25 | n | n | n | 85
O=C(c1cccc(S(=O)(=O)N2CCCCCC2)c1)N1CCN(c2ccccc2)CC1 | n | n | 17.1 | n | n | n | n
Cc1ccccc1CN1CCCCC(NC(=O)Nc2cccc(F)c2)C1=O (stereo not drawn) | x | n | n | n | x | n | x
COc1ccccc1NC(=O)C1=C(C)Nc2nc(-c3cccs3)nn2C1c1cccnc1 (stereo not drawn) | n | n | 18 | n | n | n | n
CNC(=O)c1sc(-c2ccccc2)nc1C | n | n | n | n | n | n | x
COc1cccc2sc(Nc3nnc(-c4cccs4)o3)nc12 | n | n | n | n | n | n | x
C#CCNC(=O)C[C@H]1C[C@@]2(C(=O)OC)C(=C[C@H](C3CCCC3)O[C@@H]2C)N(Cc2ccc(Cl)cc2Cl)C1=O | x | n | n | n | x | n | x
O=C(Nc1nc(-c2ccccc2)cs1)c1cccc([N+](=O)[O-])c1 | n | n | 19 | n | n | n | n
S=c1[nH]nc(-c2ccc3ncccc3c2)n1-c1ccc2c(c1)OCCO2 | n | n | n | n | n | n | x
CCC[C@H]1[C@@H](NC(=O)c2cccc(C(F)(F)F)c2)CC[C@@]23CCCN2C(=O)CCC[C@@H]13 | x | n | n | n | x | x | x
CC(=O)N1CCN(S(=O)(=O)c2ccc3c(c2)oc(=O)n3C)CC1 | x | n | n | n | x | n | x
COc1ccccc1CN[C@@H]1CC[C@@]23CCCN2C(=O)CCC[C@H]3C1 | x | n | n | n | x | x | x
Cc1ccn2c(=O)nc(SCC(=O)N3CCN(c4ccccc4)CC3)nc2c1 | n | n | 18 | n | n | n | n
COCCN(Cc1ccc(C)cc1)C(=O)[C@H]1O[C@@H](n2cnc(C(N)=O)n2)[C@H](O)[C@@H]1O | x | n | 21 | n | n | n | 20
Cc1ncc(CSc2nc3ccccc3[nH]2)c(N)n1 | n | n | n | n | n | n | x
Cc1cccc(NC(=S)N/N=C2\CC(C)(C)Oc3ccc(O)cc32)c1 | n | n | 40.9 | n | n | n | n
Nc1ccc(-c2n[nH]c(=O)c3ccccc23)cc1N | n | n | 19 | n | n | n | n
Nc1c(Cl)ncnc1N/N=C/c1cccnc1 | n | n | n | n | n | n | x
S=c1[nH]nc(-c2ccco2)n1/N=C/c1ccccc1Cl | n | n | n | n | n | n | x
